Assays:
[1] = target: T1, recombinant human AKR1C2 (Homo sapiens, UniProt P52895); test: Related enzyme screen; assay type: biochemical; details: preclinical screen
T1 sequence (P52895 1-323): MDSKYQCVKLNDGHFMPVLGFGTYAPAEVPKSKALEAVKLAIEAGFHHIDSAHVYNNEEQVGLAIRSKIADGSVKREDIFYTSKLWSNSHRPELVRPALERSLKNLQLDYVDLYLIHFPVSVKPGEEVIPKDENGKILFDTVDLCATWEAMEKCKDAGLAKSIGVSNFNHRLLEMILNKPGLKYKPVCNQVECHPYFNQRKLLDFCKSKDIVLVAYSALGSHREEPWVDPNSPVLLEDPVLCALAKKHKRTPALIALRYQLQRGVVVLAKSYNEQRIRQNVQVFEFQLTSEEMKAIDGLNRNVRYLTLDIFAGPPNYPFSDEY

[2] = target: T2, human AKR1D1 (Homo sapiens, UniProt P51857); test: AKR1D1 inhibition, cortisone as model substrate; assay type: biochemical
T2 sequence (P51857 1-326): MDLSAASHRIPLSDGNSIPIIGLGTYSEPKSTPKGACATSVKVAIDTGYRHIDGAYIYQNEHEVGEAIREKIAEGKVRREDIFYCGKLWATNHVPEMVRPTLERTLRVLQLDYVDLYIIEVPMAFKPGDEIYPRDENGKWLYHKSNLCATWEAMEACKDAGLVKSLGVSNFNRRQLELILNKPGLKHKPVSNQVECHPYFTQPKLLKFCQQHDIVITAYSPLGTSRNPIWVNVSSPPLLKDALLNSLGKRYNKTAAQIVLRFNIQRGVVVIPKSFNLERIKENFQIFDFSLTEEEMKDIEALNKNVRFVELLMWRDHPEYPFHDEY

[3] = test system: 134 human targets including G protein-coupled and nuclear receptors, ion channels, transporters, and enzymes; test: Specificity panel
[4] = target: BSEP (vesicle assay) (Homo sapiens, UniProt O95342); test: Transporter inhibition, vesicle assay; assay type: in vitro ADME; details: read-out: Inhibition characteristics in vitro IC50
[5] = test system: female rats; test: Repeat-dose in vivo toxicity study, rat; set-up: species or system Wistar strain); details: up to highest tested dose of 70 mg/kg, 13 weeks, Bayer data on file
[6] = test system: female monkeys; test: Repeat-dose in vivo toxicity study, monkey; set-up: species or system cynomolgus macaque monkeys (Macaca fascicularis); details: cynomolgus monkey
[7] = test system: adult premenopausal women with endometriosis-related pain symptoms; test: AKRENDO1 phase IIa trial, liver laboratory parameters; assay type: in vivo, human
In short: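 Over 12 weeks of oral dosing or placebo, ALT, AST, total bilirubin and INR were measured at all visits except visit 2. Baseline was the last value before treatment start (visit 3, otherwise screening). Suspected liver injury was worked up per FDA 2009 DILI guidance. Severity was graded by DILI Expert Working Group criteria and causality by RUCAM. Post-baseline ALT was classed by ULN multiples.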

[8] = AKRENDO1 population pharmacokinetic analysis; assay type: in vivo, human; details: 3 mg OD relative to all doses >3 mg; 95% confidence interval, 11–59; popPK model
[9] = test system: serum androsterone; test: AKRENDO1 pharmacodynamics; assay type: in vivo, human; details: completers
[10] = test system: estrogen receptor; details: cited from earlier work
[11] = test system: androgen receptor; details: cited from earlier work
[12] = test system: progesterone receptor; details: cited from earlier work
[13] = test system: endometriotic lesions; details: cited from earlier work
[14] = test system: healthy pre- and postmenopausal women; details: cited from earlier work
[15] = 60 mg BID; cited from earlier work
[16] = 3 mg OD n = 11, largest value per participant
[17] = 3 mg OD n = 11, treatment-emergent
[18] = 10 mg OD n = 31, largest value per participant
[19] = 10 mg OD n = 31, treatment-emergent
[20] = 30 mg BID n = 11, largest value per participant
[21] = 30 mg BID n = 11, treatment-emergent
[22] = 30 mg OD n = 10, largest value per participant
[23] = 30 mg OD n = 10, treatment-emergent
[24] = 60 mg BID n = 27, largest value per participant
[25] = 60 mg BID n = 27, treatment-emergent

Sequence of BSEP (vesicle assay) (O95342 whole entry): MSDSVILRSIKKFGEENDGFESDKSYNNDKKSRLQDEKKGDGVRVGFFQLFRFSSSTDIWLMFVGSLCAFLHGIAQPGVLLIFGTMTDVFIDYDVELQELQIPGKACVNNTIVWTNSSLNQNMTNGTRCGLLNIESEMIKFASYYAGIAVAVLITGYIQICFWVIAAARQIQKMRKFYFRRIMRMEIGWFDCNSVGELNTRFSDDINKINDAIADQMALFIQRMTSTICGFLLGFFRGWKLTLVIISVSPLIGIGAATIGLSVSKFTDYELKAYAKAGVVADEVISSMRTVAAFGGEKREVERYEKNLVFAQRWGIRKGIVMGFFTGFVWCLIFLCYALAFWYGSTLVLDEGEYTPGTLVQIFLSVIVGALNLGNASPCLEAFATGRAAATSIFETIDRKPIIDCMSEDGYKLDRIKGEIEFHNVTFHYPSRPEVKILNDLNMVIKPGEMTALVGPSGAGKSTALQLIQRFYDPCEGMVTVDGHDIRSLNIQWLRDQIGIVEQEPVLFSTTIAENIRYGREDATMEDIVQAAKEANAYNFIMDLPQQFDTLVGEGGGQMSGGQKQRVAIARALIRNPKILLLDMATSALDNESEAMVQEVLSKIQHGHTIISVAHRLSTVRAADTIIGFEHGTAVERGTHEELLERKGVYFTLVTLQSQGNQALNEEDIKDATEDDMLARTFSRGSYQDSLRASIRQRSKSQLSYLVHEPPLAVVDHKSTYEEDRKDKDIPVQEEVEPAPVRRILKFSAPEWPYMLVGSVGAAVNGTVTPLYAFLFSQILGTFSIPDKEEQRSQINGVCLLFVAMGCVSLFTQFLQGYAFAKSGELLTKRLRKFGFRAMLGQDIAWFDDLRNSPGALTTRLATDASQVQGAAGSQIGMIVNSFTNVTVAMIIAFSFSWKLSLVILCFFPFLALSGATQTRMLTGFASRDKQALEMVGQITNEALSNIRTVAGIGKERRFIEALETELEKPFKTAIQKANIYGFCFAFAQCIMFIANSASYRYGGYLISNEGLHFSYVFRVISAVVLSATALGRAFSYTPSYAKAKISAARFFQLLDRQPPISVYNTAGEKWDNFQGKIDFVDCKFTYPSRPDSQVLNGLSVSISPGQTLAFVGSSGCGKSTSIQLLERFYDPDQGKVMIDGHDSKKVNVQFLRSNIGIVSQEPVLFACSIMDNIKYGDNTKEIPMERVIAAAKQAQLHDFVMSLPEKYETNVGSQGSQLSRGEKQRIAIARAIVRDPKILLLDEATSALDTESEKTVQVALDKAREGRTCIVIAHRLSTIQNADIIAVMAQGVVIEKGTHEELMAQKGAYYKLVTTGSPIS

CN(CCC(=O)O)C(=O)c1ccc2c(c1)CC[C@@H]1[C@@H]2CC[C@]2(C)C(c3cncc(F)c3)=CC[C@@H]12 [BAY1128688]
activity against related enzyme [1]: no relevant activity
inhibition of human AKR1D1 activity ([2]; 100 µM, cortisone as model substrate, Bayer AG, data on file): 11%
activity against related enzyme ([2]; preclinical screen): no relevant activity
interactions in specificity panel [3]: no relevant interactions
IC50 [4]: 3.6 µM
hepatotoxicity [5]: No hepatotoxicity was observed
Increase in liver transaminases in animal toxicology study [6]: Not observed in cynomolgus monkey animal toxicology study with BAY1128688
Isolated increase in serum bilirubin in animal toxicology study [6]: Observed in cynomolgus monkey animal toxicology study with BAY1128688
ALT > 2 × ULN and ≤3 × ULN [7, 16]: 0 n (%)
ALT > 3 × ULN and ≤5 × ULN [7, 16]: 0 n (%)
ALT > 5 × ULN and ≤8 × ULN [7, 16]: 0 n (%)
ALT > 8 × ULN [7, 16]: 0 n (%)
AST > 3 × ULN and ≤5 × ULN [7, 16]: 0 n (%)
AST > 8 × ULN [7, 16]: 0 n (%)
ALT, total number of participants with > 2 × ULN [7, 17]: 0 n (%)
AST, total number of participants with > 2 × ULN [7, 17]: 0 n (%)
Bilirubin in serum > 2 × ULN [7, 17]: 0 n (%)
ALT > 2 × ULN and ≤3 × ULN [7, 18]: 1 (3.2) n (%)
ALT > 3 × ULN and ≤5 × ULN [7, 18]: 0 n (%)
ALT > 5 × ULN and ≤8 × ULN [7, 18]: 0 n (%)
ALT > 8 × ULN [7, 18]: 0 n (%)
AST > 3 × ULN and ≤5 × ULN [7, 18]: 0 n (%)
AST > 8 × ULN [7, 18]: 0 n (%)
ALT, total number of participants with > 2 × ULN [7, 19]: 1 (3.2) n (%)
AST, total number of participants with > 2 × ULN [7, 19]: 0 n (%)
Bilirubin in serum > 2 × ULN [7, 19]: 0 n (%)
ALT > 2 × ULN and ≤3 × ULN [7, 20]: 0 n (%)
ALT > 3 × ULN and ≤5 × ULN [7, 20]: 0 n (%)
ALT > 5 × ULN and ≤8 × ULN [7, 20]: 0 n (%)
ALT > 8 × ULN [7, 20]: 0 n (%)
AST > 3 × ULN and ≤5 × ULN [7, 20]: 0 n (%)
AST > 8 × ULN [7, 20]: 0 n (%)
ALT, total number of participants with > 2 × ULN [7, 21]: 0 n (%)
AST, total number of participants with > 2 × ULN [7, 21]: 0 n (%)
Bilirubin in serum > 2 × ULN [7, 21]: 0 n (%)
ALT > 2 × ULN and ≤3 × ULN [7, 22]: 0 n (%)
ALT > 3 × ULN and ≤5 × ULN [7, 22]: 2 (20.0) n (%)
ALT > 5 × ULN and ≤8 × ULN [7, 22]: 0 n (%)
ALT > 8 × ULN [7, 22]: 1 (10.0) n (%)
AST > 3 × ULN and ≤5 × ULN [7, 22]: 0 n (%)
AST > 8 × ULN [7, 22]: 1 (10.0) n (%)
ALT, total number of participants with > 2 × ULN [7, 23]: 3 (30.0) n (%)
AST, total number of participants with > 2 × ULN [7, 23]: 1 (10.0) n (%)
Bilirubin in serum > 2 × ULN [7, 23]: 1 (10.0) n (%)
ALT > 2 × ULN and ≤3 × ULN [7, 24]: 1 (3.7) n (%)
ALT > 3 × ULN and ≤5 × ULN [7, 24]: 3 (11.1) n (%)
ALT > 5 × ULN and ≤8 × ULN [7, 24]: 1 (3.7) n (%)
ALT > 8 × ULN [7, 24]: 1 (3.7) n (%)
AST > 3 × ULN and ≤5 × ULN [7, 24]: 2 (7.4) n (%)
AST > 8 × ULN [7, 24]: 1 (3.7) n (%)
ALT, total number of participants with > 2 × ULN [7, 25]: 6 (22.2) n (%)
AST, total number of participants with > 2 × ULN [7, 25]: 3 (11.1) n (%)
Bilirubin in serum > 2 × ULN [7, 25]: 2 (7.4) n (%)
Dose-dependency of increase in liver transaminases up to liver injury ([7]; AKRENDO1): Risk increased with dose, but extent of ALT increase/liver injury not directly correlated with exposure
Dose-dependency of isolated increase in serum bilirubin ([7]; AKRENDO1): Directly correlated with exposure
Timing of increase in liver transaminases up to liver injury ([7]; AKRENDO1): >8 weeks of exposure to BAY1128688
time to restoration of normal ALT levels ([7]; after end of treatment): up to 3 months
participants with ALT increase > 5 × ULN ([7]; all dose groups): Three
participants with increased ALT > 3 × ULN ([7]; all dose groups, 90 exposed): eight
hepatotoxicity (elevations in serum ALT) ([7]; at around 12 weeks of treatment): Dose-/exposure-dependent hepatotoxicity was observed
increase in relative bioavailability [8]: 35%
cyclicity of sex hormones [9]: No changes
serum concentrations of androsterone ([9]; from visit 4 onwards, 12 weeks): increased dose-dependently
agonism or antagonism [10]: no relevant agonism or antagonism
agonism or antagonism [11]: no relevant agonism or antagonism
agonism or antagonism [12]: no relevant agonism or antagonism
effect on endometriotic lesions compared with vehicle group [13]: reduced endometriotic lesions
ovarian cyclicity after treatment [13]: remained unchanged
increases in ALT or AST ([14]; 90 mg OD and 60 mg BID, 2 weeks): no increases
influence on bile acid metabolism ([14]; exploratory evaluation of bile acids): did not indicate any influence
ovarian cycles ([14]; healthy premenopausal women, up to 60 mg BID for 28 days): normal ovarian cycles were maintained
serum androsterone ([14]; multiple doses): dose-dependent increase
total concentration in human plasma [15]: approximately 10 µM
unbound maximum steady-state concentration in human plasma [15]: < 0.1 µM

From paper PMC10439066 (Drugs in R&D, 2023)
